Experiments:
Type in all cases: functional, cell-based
[1] = tested on: SK-N-SH; assay: Cytotoxicity against human SK-N-SH cells […] by SRB assay
[2] = tested on: PC-3; assay: Cytotoxicity against human PC3 cells […] by SRB assay; conditions: PC-3, 48 h, in the assay text read “48 hrs” for “72 hrs”
Method in brief: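 Human cancer lines from NCI grown in RPMI-1640 (2 mM glutamine, pH 7.4, 10% fetal calf serum, streptomycin/penicillin) at 37 °C, 5% CO2. Cells trypsinized at subconfluence, >98% viable by trypan blue, seeded and grown 24 h, then given test material for 48 h. TCA fixation at 4 °C 1 h, SRB staining, dye dissolved in Tris-HCl pH 10.4, OD 540 nm. Growth inhibition relative to untreated control after blank subtraction.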

[3] = Cytotoxicity against human 502713 cells […] by SRB assay
[4] = tested on: SW-620; assay: Cytotoxicity against human SW620 cells […] by SRB assay
[5] = tested on: COLO 205; assay: Cytotoxicity against human COLO205 cells […] by SRB assay
[6] = tested on: A549; assay: Cytotoxicity against human A549 cells […] by SRB assay

| SMILES | IC50 [1] [µM] | IC50 [2] [µM] | IC50 [3] [µM] | IC50 [4] [µM] | IC50 [5] [µM] | IC50 [6] [µM] |
| --- | --- | --- | --- | --- | --- | --- |
| O=[N+]([O-])c1ccccc1C1c2c(ccc3ccccc23)Oc2ccc3ccccc3c21 | 55 | 82 | 50 | 63.2 | – | – |
| OCC(O)COc1ccc(C2c3c(ccc4ccccc34)Oc3ccc4ccccc4c32)cc1 (stereo unspecified) | 44 | 63.9 | 41.3 | 49.1 | 37.9 | 128 |
| COc1cc(C2c3c(ccc4ccccc34)Oc3ccc4ccccc4c32)ccc1O | 44.3 | 61.1 | 45.4 | 54.4 | 41.9 | 74.3 |

Source: ChEMBL document CHEMBL1155209, “Synthesis and in vitro study of 14-aryl-14H-dibenzo[a.j]xanthenes as cytotoxic agents” (Bioorg Med Chem Lett, 2009)
